Measured values: ChEMBL document CHEMBL5032526 (Eur J Med Chem, 2021)

Key:
[1] = Selectivity index, ratio of CC50 for African green monkey Vero E6 cells to IC50 for Antiviral activity against SARS coronavirus 2 USA/WA1/2020 infected in Vero E6 cells assessed as reduction in virus-induced cytopathic effect; assay type: toxicity, cell-based, Vero C1008; details: read-out: Ratio CC50/IC50
[2] = Selectivity index, ratio of CC50 for human Huh-7 cells to IC50 for Antiviral activity against Ebola virus trVLP infected in human Huh-7 cells; assay type: toxicity, cell-based; details: read-out: Ratio CC50/IC50
Ebolavirus [3] = experiment: Antiviral activity against Ebola virus constitutively expressed firefly infected in human Huh-7 cells expressing pretreated for 1 hrs followed by viral infection and measured after 24 hrs by dual luciferase reporter assay; assay type: functional, organism-based; details: Orthoebolavirus
Method in brief: (§1)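 Huh-7 cells were transfected in suspension with EBOV VP35, NP, VP30 and L plasmids plus constitutive firefly (ce-FF). At 24 h, compounds were added in triplicate (0-50 µM, 2-fold series) for 1 h before trVLP infection.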

SARS-CoV-2 [4] = experiment: Antiviral activity against SARS coronavirus 2 USA/WA1/2020 infected in Calu-3 cells assessed as reduction in virus-induced cytopathic effect preincubated for 1 hr followed by viral infection and measured after 48 hrs; assay type: functional, organism-based; details: Severe acute respiratory syndrome coronavirus 2, USA/WA1/2020, Calu-3
SARS-CoV-2 [5] = experiment: Antiviral activity against SARS Cov-2 USA/WA1/2020 infected in Vero E6 cells assessed as reduction in virus-induced cytopathic effect preincubated for 1 hr followed by viral infection and measured after 48 hrs post infection; assay type: functional, organism-based; details: Severe acute respiratory syndrome coronavirus 2, USA/WA1/2020, Vero C1008
Calu-3 = experiment: (§2) Cytotoxicity against human Calu-3 cells assessed as reduction in cell viability after 48 hrs by Cell-Tox green based fluorescence assay; details: calu-3, 48 h
Method in brief: (§3)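 Calu3 cells (1 x 10^4) were plated and exposed 24 h later to 3-fold serial compound dilutions. At 48 h, CellTox Green fluorescence was read, and CC50 was fitted by four-parameter nonlinear regression.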

Ebolavirus [6] = experiment: Antiviral activity against Ebola virus trVLP infected in human Huh-7 cells pretreated for 1 hrs followed by viral infection and measured after 24 hrs by dual luciferase reporter assay; assay type: functional, organism-based; details: Orthoebolavirus; method in brief: as §1
[7] = Selectivity index, ratio of CC50 for human Calu-3 cells to IC50 for Antiviral activity against SARS coronavirus 2 USA/WA1/2020 infected in human Calu3 cells assessed as reduction in virus-induced cytopathic effect; assay type: toxicity, cell-based; details: read-out: Ratio CC50/IC50
Huh-7 = experiment: (§4) Cytotoxicity against human Huh-7 cells assessed as reduction in cell viability measured after 24 hrs by CellTiter-Glo analysis; assay type: cell-based; details: huh-7, 24 h
[8] = Selectivity index, ratio of CC50 for human Huh-7 cells to IC50 for Antiviral activity against Ebola virus constitutively expressed firefly; assay type: toxicity; details: read-out: Ratio CC50/IC50
[9] = Metabolic stability in human plasma assessed as compound remaining at 10 uM after 4 hrs by LC-QTOF-MS analysis; assay type: ADME, cell-free; details: read-out: Stability
Method in brief: (§5)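 Compound (10 µM) was incubated in human plasma at 37 °C, with aliquots taken from 0 to 24 h. Proteins were precipitated with cold ethanol (30 min, -20 °C), and samples were centrifuged and concentrated. Analysis was by LC-QTOF-MS with a ±0.1 m/z EIC window, and % digestion was calculated from peak area relative to 0 min.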

[10] = Metabolic stability in human plasma assessed as compound remaining at 10 uM after 2 hrs by LC-QTOF-MS analysis; assay type: ADME, cell-free; method in brief: as §5
Ebolavirus [11] = experiment: Antiviral activity against wild type Ebola virus infected in human HeLa cells assessed as reduction in viral infection measured after 24 hrs by Hoechst 33342 staining based microscopic analysis; assay type: functional, organism-based; details: Orthoebolavirus
[12] = Metabolic stability in human plasma assessed as drug degradation at 10 uM after 1 hr by LC-QTOF-MS analysis; assay type: ADME, cell-free; details: read-out: Drug degradation; method in brief: as §5
SARS-CoV-2 [13] = experiment: Antiviral activity against SARS Cov-2 USA_WA1/2020 infected in human Calu-3 cells measured upto 72 hrs by qRT-PCR method; assay type: functional, organism-based; details: Severe acute respiratory syndrome coronavirus 2, USA_WA1/2020, Calu-3, 72 h
SARS-CoV-2 [14] = experiment: Antiviral activity against SARS Cov-2 USA_WA1/2020 infected in HAE cells measured upto 72 hrs by qRT-PCR method; assay type: functional, organism-based; details: Severe acute respiratory syndrome coronavirus 2, USA_WA1/2020, HAE
[15] = as §2; details: Calu-3 cells; method in brief: as §3
[16] = as §4; assay type: cell-based; details: Huh-7 cells

Compound | selectivity ratio [1] | selectivity ratio [2] | IC50 (Ebolavirus [3]) [µM] | IC50 (SARS-CoV-2 [4]) [µM] | IC50 (SARS-CoV-2 [5]) [µM] | CC50 (Calu-3) [µM] | IC50 (Ebolavirus [6]) [µM] | selectivity ratio [7] | CC50 (Huh-7) [µM] | selectivity ratio [8] | remaining at 4 h, 10 µM [9] [%] | Stability ([10]; 2 h, 10 µM) | IC50 (Ebolavirus [11]) [µM] | remaining at 2 h, 10 µM ([10]; read-out: Stability) [%] | metabolised at 1 h, 10 µM [12] [%] | EC50 (SARS-CoV-2 [13]) [µM] | EC50 (SARS-CoV-2 [14]) [µM] | CC50 at 48 h [15] [µM] | CC50 at 24 h [16] [µM]
CCSCCCCCCCCCCCC(=O)O[C@H]1[C@@H](O)[C@](C#N)(c2ccc3c(N)ncnn23)O[C@@H]1CO[P@@](=O)(N[C@H](C)C(=O)OCC(CC)CC)Oc1ccccc1 | > 20.5 | 82.1 | > 50 | 0.25 | 2.4 | > 50 | 0.28 | > 200 | 23 |  |  |  |  |  |  |  |  |  | 
CCSCCCCCCCCCCCC(=O)O |  | > 50 | > 50 |  | > 50 |  | > 50 |  | > 50 |  |  |  |  |  |  |  |  |  | 
CCCCCCCCCCOCCC(=O)O[C@@H]1[C@H](O)[C@@H](CO[P@@](=O)(N[C@H](C)C(=O)OCC(CC)CC)Oc2ccccc2)O[C@@]1(C#N)c1ccc2c(N)ncnn12 | > 10.9 | 50 | 36 |  | 4.6 |  | 0.3 |  | 15 | 0.417 |  |  |  |  |  |  |  |  | 
CCCCCCCCCCOCCC(=O)O |  | > 50 | > 50 |  | > 50 |  | > 50 |  | > 50 |  |  |  |  |  |  |  |  |  | 
CCCCCCCCCCCCCCCC(=O)O[C@@H]1[C@H](O)[C@@H](CO[P@@](=O)(N[C@H](C)C(=O)OCC(CC)CC)Oc2ccccc2)O[C@@]1(C#N)c1ccc2c(N)ncnn12 |  | > 6.94 | > 50 | 3.6 |  | > 50 | 7.2 | > 13.9 | > 50 |  |  |  |  |  |  |  |  |  | 
CCC(CC)COC(=O)[C@@H](C)N[P@](=O)(OC[C@H]1O[C@@](C#N)(c2ccc3c(N)ncnn23)[C@H](O)[C@@H]1OC(=O)CCCCCCCCCCCN=[N+]=[N-])Oc1ccccc1 | > 16.6 | 44.4 | > 50 | 0.51 | 3 | > 50 | 0.45 | > 98 | 20 |  | 77.9 | Stable | 0.83 |  |  |  |  |  | 
CCC(CC)COC(=O)[C@H](C)N[P@](=O)(OC[C@H]1O[C@@](C#N)(c2ccc3c(N)ncnn23)[C@H](O)[C@@H]1O)Oc1ccccc1 |  |  | 24 | 0.06 | 0.85 |  | 0.32 |  |  |  |  |  | 1 | 47 | 13 | 0.28 | 0.01 | > 50 | > 50
CCCCCCCCCCCCCCCC(=O)O[C@H]1[C@@H](O)[C@](C#N)(c2ccc3c(N)ncnn23)O[C@@H]1CO[P@@](=O)(N[C@H](C)C(=O)OCC(CC)CC)Oc1ccccc1 |  | > 172 | > 50 | 1.6 |  | > 50 | 2.9 | > 32.3 | > 50 |  |  |  |  |  |  |  |  |  | 
CCCCCCCCCCCCCC(=O)O[C@@H]1[C@H](O)[C@@H](CO[P@@](=O)(N[C@H](C)C(=O)OCC(CC)CC)Oc2ccccc2)O[C@@]1(C#N)c1ccc2c(N)ncnn12 | > 20.7 | > 74.6 | > 50 | 0.29 | 2.4 | > 50 | 0.67 | > 172 | > 50 |  |  |  |  |  |  |  |  |  | 
CCCCCCCCCCCCCC(=O)O[C@H]1[C@@H](O)[C@](C#N)(c2ccc3c(N)ncnn23)O[C@@H]1CO[P@@](=O)(N[C@H](C)C(=O)OCC(CC)CC)Oc1ccccc1 | > 22.1 | > 70.4 | > 50 | 0.24 | 2.3 | > 50 | 0.71 | > 208 | > 50 |  |  |  |  |  |  |  |  |  | 
CCCCCCCCCCOCCC(=O)O[C@H]1[C@@H](O)[C@](C#N)(c2ccc3c(N)ncnn23)O[C@@H]1CO[P@@](=O)(N[C@H](C)C(=O)OCC(CC)CC)Oc1ccccc1 | > 25.6 | 46.3 | 14 | 0.18 | 2 | 34.3 | 0.16 | > 191 | 7.4 | 0.529 |  |  |  |  |  |  |  |  | 
CCC(CC)COC(=O)[C@@H](C)N[P@](=O)(OC[C@H]1O[C@@](C#N)(c2ccc3c(N)ncnn23)[C@H](OC(=O)CCCCCCCCCCCN=[N+]=[N-])[C@@H]1O)Oc1ccccc1 | > 10.9 | 54 | > 50 |  | 4.6 |  | 0.5 |  |  |  |  |  | 0.19 |  |  |  |  |  | 27
CCCCCCCCCCCCCC(=O)O[C@H]1[C@@H](OC(=O)CCCCCCCCCCCCC)[C@](C#N)(c2ccc3c(N)ncnn23)O[C@@H]1CO[P@@](=O)(N[C@H](C)C(=O)OCC(CC)CC)Oc1ccccc1 | > 1.59 | > 4.13 | > 50 |  | 31 |  | 12.1 |  | > 50 |  |  |  |  |  |  |  |  |  | 
CCCCCCCCCCCCCC(=O)O [MYRISTIC ACID] |  | > 50 | > 50 |  | > 50 |  | > 50 |  | > 50 |  |  |  |  |  |  |  |  |  | 
[N-]=[N+]=NCCCCCCCCCCCC(=O)O |  | > 50 | > 50 |  | > 50 |  | > 50 |  | > 50 |  |  |  |  |  |  |  |  |  | 
CCSCCCCCCCCCCCC(=O)O[C@@H]1[C@H](O)[C@@H](CO[P@@](=O)(N[C@H](C)C(=O)OCC(CC)CC)Oc2ccccc2)O[C@@]1(C#N)c1ccc2c(N)ncnn12 | > 14.2 | 164 | 29 |  | 3.5 |  | 0.25 |  | 41 | 1.41 |  |  |  |  |  |  |  |  | 
